Consider one compound from ChEMBL document CHEMBL1148178, “Dicranin, an antimicrobial and 15-lipoxygenase inhibitor from the moss Dicranum scoparium” (1993).

Usually inhibition stands for the change of the read-out against control, counted positive when it falls.

For test [1], the system named is Glycine max. The experiment in a line: Inhibition of soybean 15-LOX at 33 ug/ml. In short, it runs like this: (§1)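 15-Lipoxygenase inhibition assay run with arachidonic acid (40 μM) as the substrate, at the single test concentration given in each line.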
In test [2] the test system is Glycine max. The experiment in a line: Inhibition of soybean 15-LOX at 0.36 uM. In short, it runs like this:
as §1

`Oc1ccccc1O`: the values for the inhibition with Glycine max [1] and in the test on Glycine max [2] were 33% and 37%, respectively.
